1 molecule from ChEMBL document CHEMBL4765360, “Design, synthesis and biological evaluation of novel potent STAT3 inhibitors based on BBI608 for cancer therapy” (Eur J Med Chem, 2020) can be followed below.

SMILES strings stand for the structures. The source made the active and inactive calls. The calls are words filed in the database; no cut-off is given here.

In series [1] the test system is MDA-MB-231. The series is described as follows: Induction of cell cycle arrest in human MDA-MB-231 cells assessed as S phase accumulation at 1 uM incubated for 24 hrs by PI staining based flow cytometry analysis (reference value: 26.21 %). The format is functional. (Flow cytometry measures light scatter and fluorescence of single cells or particles in a stream.)
The subject of series [2] is MDA-MB-231. As to the kind of experiment: Induction of apoptosis in human MDA-MB-231 cells assessed as late apoptotic cells at 2 uM incubated for 24 hrs by annexin V-FITC and PI staining based flow cytometry analysis (reference value: 3.72 %). Format: functional.
Series [3] concerns the target T1, Signal transducer and activator of transcription 3 (Homo sapiens, UniProt P40763). The series is described as follows: Displacement of 5-FAM-GpYLPQTV-NH2 from His-tagged STAT3 (unknown origin) (127 to 722 residues) incubated for 30 mins followed by fluorescent peptide probe addition and measured after 1 hr by fluorescence polarization based competition binding assay.

The subject of series [4] is Mus musculus. The series is described as follows: In vivo inhibition of STAT3 in BALB/c mouse xenografted with human MDA-MB-231 cells assessed as reduction in STAT3 Y705 phosphorylation in tumor tissue at 10 mg/kg, ip administered once daily for 21 days and measured on day 21 by immunofluorescent staining based fluorescence microscopy. Format: functional, organism-based. Conditions: dose 10.0 mg/kg/day, time 21.0 day. Put shortly: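 Tumors from the xenograft study (10 mg/kg i.p. daily, 21 days) were sectioned and fixed. Sections were stained with anti-p-STAT3 overnight at 4 °C, then Cy3 anti-rabbit secondary for 40 min at 37 °C. Nuclei stained with DAPI; imaged by fluorescence microscopy. Mean ± SEM, n=4.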

Series [5] has as its target T1, Signal transducer and activator of transcription 3. The series is described as follows: Inhibition of STAT3 in human MDA-MB-231 cells assessed as reduction in c-myc expression incubated for 24 hrs by Western blot analysis. The format is cell-based. The following applies: dose 0.75-3 µM. Put shortly: (§1)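 MDA-MB-231 cells treated with a range of concentrations for 24 h. RIPA lysates with PMSF, 40 µg protein/lane, on 10% SDS-PAGE, then PVDF. Blocked in 5% milk/TBST for 2 h. Primary antibodies to STAT3, p-STAT3(Y705), STAT1, p-STAT1(Y701), c-Myc and Cyclin D1 overnight at 4 °C; GAPDH as loading control. HRP secondary for 1 h; ECL detection.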
Background: A western blot detects proteins with antibodies after separation by electrophoresis.

Series [6] is described as follows: Toxicity in BALB/c mouse xenografted with human MDA-MB-231 cells assessed as effect on body weight loss at 5 to 10 mg/kg, ip administered once daily for 21 days and measured for 21 days. The format is organism-based. The following applies: in vivo, 504 h, dose 5-10 mg/kg/day, time 21 day. Put shortly: (§2)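 Female BALB/c nude mice, 5 weeks old (16–18 g), were given 5×10^6 MDA-MB-231 cells subcutaneously. At ~50 mm³, mice were randomized to three groups (n=6): vehicle, 5 or 10 mg/kg i.p. daily for 21 days. Tumor volume (length×width²/2) was measured every 3 days and body weight recorded. Tumors were excised and weighed at the end. TGI derived versus control; mean ± SEM.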
(In general: A xenograft is tissue or cells of one species grown in another, often human tumour cells in immunodeficient mice.)

Series [7] concerns MDA-MB-231. As to the kind of experiment: Effect on STAT1 expression in human MDA-MB-231 cells at 0.75 to 3 uM incubated for 24 hrs by Western blot analysis. The format is functional, cell-based. Conditions: dose 0.75-3 µM. Put shortly: as §1
The target of series [8] is T1, Signal transducer and activator of transcription 3. The series is described as follows: Inhibition of STAT3 in human MDA-MB-231 cells assessed as reduction in Cyclin D1 expression incubated for 24 hrs by Western blot analysis. The format is cell-based. Conditions: dose 0.75-3 µM. Put shortly: as §1
The subject of series [9] is MDA-MB-231. The series is described as follows: Induction of apoptosis in human MDA-MB-231 cells assessed as necrotic cells at 2 uM incubated for 24 hrs by annexin V-FITC and PI staining based flow cytometry analysis (reference value: 0.23 %). Format: functional.
For series [10], the system named is MDA-MB-468. The series is described as follows: Antiproliferative activity against human MDA-MB-468 cells overexpressing STAT3 assessed as reduction in cell growth incubated for 48 hrs by CCK-8 assay. Format: functional, cell-based. Conditions: MDA-MB-468, 48 h. Put shortly:
(§3)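 Cells seeded at 5000-7000/well and allowed to settle for 8 h at 37 °C, 5% CO2. Graded compound concentrations were then added in triplicate (DMSO <0.1%) for 48 h. Medium was replaced with 10% CCK-8 for 4 h (MDA-MB-231, MDA-MB-468) or 1 h (HepG2), and A450 was read. IC50 is mean ± SD of at least three independent experiments. HepG2 was grown in high-glucose DMEM with 10% FBS.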

Series [11] deals with MDA-MB-231. The series is described as follows: Antiproliferative activity against human MDA-MB-231 cells overexpressing STAT3 assessed as reduction in cell growth incubated for 48 hrs by CCK-8 assay. Conditions: MDA-MB-231, 48 h. Format: functional, cell-based. Put shortly:
as §3

For series [12], the system named is MDA-MB-231. The series is described as follows: Antitumor activity against human MDA-MB-231 cells xenografted in BALB/c mouse assessed reduction in tumor weight at 10 mg/kg, ip administered once daily for 21 days and measured on day 21 relative to control. Format: functional. Also noted: scale not given: the % may be the effect or the level left. The following applies: dose 10 mg/kg/day; time 21 day. Put shortly:
as §2

Series [13] deals with MDA-MB-231. As to the kind of experiment: Induction of apoptosis in human MDA-MB-231 cells assessed as viable cells at 4 uM incubated for 24 hrs by annexin V-FITC and PI staining based flow cytometry analysis (reference value: 93.37 %). Conditions: read-out: Activity. The format is functional.
Series [14] concerns HepG2. As to the kind of experiment: Antiproliferative activity against human HepG2 cells overexpressed STAT3 assessed as reduction in cell growth incubated for 48 hrs by CCK-8 assay. Format: functional, cell-based. Conditions: HepG2, 48 h. Put shortly:
as §3

Series [15] relates to MDA-MB-231. As to the kind of experiment: Induction of apoptosis in human MDA-MB-231 cells assessed as viable cells at 1 uM incubated for 24 hrs by annexin V-FITC and PI staining based flow cytometry analysis (reference value: 93.37 %). Format: functional. The following applies: read-out: Activity.
Series [16] deals with MDA-MB-231. As to the kind of experiment: Induction of cell cycle arrest in human MDA-MB-231 cells assessed as S phase accumulation at 4 uM incubated for 24 hrs by PI staining based flow cytometry analysis (reference value: 26.21 %). Format: functional.
For series [17], the system named is MDA-MB-231. The series is described as follows: Induction of cell cycle arrest in human MDA-MB-231 cells assessed as G0/G1 phase accumulation at 1 uM incubated for 24 hrs by PI staining based flow cytometry analysis (reference value: 57.99 %). The format is functional.
In series [18] the test system is MDA-MB-231. The series is described as follows: Antitumor activity against human MDA-MB-231 cells xenografted in BALB/c mouse assessed as reduction in tumor growth at 10 mg/kg, ip administered once daily for 21 days and measured on day 21 relative to control. Format: functional. The following applies: MDA-MB-231, ip, 504 h, time 21 day, read-out: TGI. Put shortly:
as §2

The test system of series [19] is MDA-MB-231. The series is described as follows: Antitumor activity against human MDA-MB-231 cells xenografted in BALB/c mouse assessed reduction in tumor weight at 5 mg/kg, ip administered once daily for 21 days and measured on day 21 relative to control. The following applies: MDA-MB-231, ip, 504 h, time 21 day. Format: functional. Put shortly: as §2
Series [20] relates to MDA-MB-231. As to the kind of experiment: Induction of cell cycle arrest in human MDA-MB-231 cells assessed as increase in S phase accumulation incubated for 24 hrs by PI staining based flow cytometry analysis. Format: functional. The following applies: dose 1-4 µM.
Series [21] relates to MDA-MB-231. The series is described as follows: Induction of cell cycle arrest in human MDA-MB-231 cells assessed as G0/G1 phase accumulation at 4 uM incubated for 24 hrs by PI staining based flow cytometry analysis (reference value: 57.99 %). Format: functional.
Series [22] deals with MDA-MB-231. As to the kind of experiment: Induction of apoptosis in human MDA-MB-231 cells assessed as late apoptotic cells at 4 uM incubated for 24 hrs by annexin V-FITC and PI staining based flow cytometry analysis (reference value: 3.72 %). The format is functional.
The subject of series [23] is MDA-MB-231. As to the kind of experiment: Effect on STAT3 expression in human MDA-MB-231 cells at 0.75 to 3 uM incubated for 24 hrs by Western blot analysis. Format: functional, cell-based. Conditions: dose 0.75-3 µM. Put shortly:
as §1

T1 sequence (P40763 whole entry, the tested form may be a part): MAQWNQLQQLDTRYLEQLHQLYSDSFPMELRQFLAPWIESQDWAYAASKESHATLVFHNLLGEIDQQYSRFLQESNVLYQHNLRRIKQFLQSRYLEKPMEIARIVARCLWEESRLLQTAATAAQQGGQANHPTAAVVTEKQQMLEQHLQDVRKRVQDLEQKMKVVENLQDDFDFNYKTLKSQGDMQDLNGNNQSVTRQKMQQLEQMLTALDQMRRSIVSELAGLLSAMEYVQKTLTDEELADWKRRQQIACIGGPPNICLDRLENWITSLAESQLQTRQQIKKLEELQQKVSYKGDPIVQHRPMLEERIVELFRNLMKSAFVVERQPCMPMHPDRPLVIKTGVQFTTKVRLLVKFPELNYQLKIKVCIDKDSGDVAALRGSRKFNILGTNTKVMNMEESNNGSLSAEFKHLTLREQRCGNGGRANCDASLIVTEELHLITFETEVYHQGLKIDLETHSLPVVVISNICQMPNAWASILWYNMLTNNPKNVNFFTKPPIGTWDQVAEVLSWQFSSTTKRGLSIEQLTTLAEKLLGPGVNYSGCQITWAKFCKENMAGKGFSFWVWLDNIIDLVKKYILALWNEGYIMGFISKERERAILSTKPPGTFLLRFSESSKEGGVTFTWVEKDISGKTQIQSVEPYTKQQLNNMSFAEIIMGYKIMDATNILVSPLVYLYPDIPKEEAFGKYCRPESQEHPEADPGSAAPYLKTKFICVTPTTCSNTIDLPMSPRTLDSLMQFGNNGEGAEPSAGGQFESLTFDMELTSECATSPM

As a reminder, the IC50 is the point on the concentration scale where inhibition reaches its midpoint. Turning to `COc1ccc(NC2=CC(=O)c3cc(C(C)=O)oc3C2=O)cc1`, the Activity in series [1] was 34.31%; in series [2], 12.69%; in series [6], “Non-Toxic”; in series [9] it was 0.38%; in [12], 45.19%; in series [16], 57.09%. In addition, the Activity is 49.42% in [17], “Dose-dependent effect” in [20], 35.39% in series [21] and 22.03% in [22]. Further, the IC50 in series [3] came out at 5180 nM; in series [10], 770 nM; in series [11], 670 nM; in series [14], 1240 nM. Further, the inhibition entry in series [3] (time 1.5 hrs), in [5] and in [8] was “Dose-dependent effect” in each case. Besides, the inhibition result in [4] is “Active”. Further, the outcome in series [7] and in [23] was inactive. Also, in series [13], the viability at 4 µM is 67%. Besides, the viability at 1 µM in series [15] worked out at 87.9%. Moreover, the inhibition in vivo at 10 mg/kg/day in series [18] was determined as 54.6%. In [19], this molecule registered an inhibition in vivo at 5 mg/kg/day of 26%.
